Measured values reported in ChEMBL document CHEMBL2380254, “Optimization of tocotrienols as antiproliferative and antimigratory leads” (Eur J Med Chem, 2013).

Assays:
Assay type in all cases: functional
[1] = tested on: MDA-MB-231; assay: Growth inhibition of human MDA-MB-231 cells assessed as cell growth at 10 uM after 48 hrs by sulforhodamine B assay; conditions: MDA-MB-231, 48 h, read-out: Activity
Method in brief: (§1)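 Single-dose NCI-60 screen: adherent cells in RPMI 1640 with 5% FBS were exposed to 10 µM for 48 h at 37 °C after a 24 h preincubation. They were fixed in situ with cold TCA (10% final), stained with 0.4% SRB in 1% acetic acid, solubilized in 10 mM Tris base, and read at 515 nm. Percent growth was taken relative to time-zero and control plates.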

[2] = tested on: LOX IMVI; assay: Growth inhibition of human LOXIMVI cells assessed as cell growth at 10 uM after 48 hrs by sulforhodamine B assay; conditions: read-out: Activity
Method in brief: (§2)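 NCI-60 single-dose screen at 10 µM: cells in RPMI 1640 with 5% FBS, preincubated 24 h, then exposed 48 h at 37 °C. TCA fixation (16% final for suspension cells), SRB staining, absorbance 515 nm. Percent growth relative to time-zero and untreated control plates; negative values indicate cell kill.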

[3] = tested on: SF-268; assay: Growth inhibition of human SF268 cells assessed as cell growth at 10 uM after 48 hrs by sulforhodamine B assay; conditions: SF-268, 48 h, read-out: Activity; method in brief: as §1
[4] = tested on: NCI-H522; assay: Growth inhibition of human NCI-H522 cells after 48 hrs by sulforhodamine B assay; conditions: NCI-H522, 48 h
Method in brief: (§3)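 NCI-60 panel cells grown in RPMI 1640 with 5% FBS and 2 mM L-glutamine, seeded at 5000–40,000 cells/well and preincubated 24 h. Five 10-fold dilutions (0.001–100 µM) from DMSO stocks were added for 48 h at 37 °C. Adherent cells were fixed with cold TCA (10% final) for 60 min at 4 °C, stained with 0.4% SRB, and read at 515 nm. GI50 was set where 100×(T−T0)/(C−T0)=50.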

[5] = tested on: SR; assay: Growth inhibition of human SR cells after 48 hrs by sulforhodamine B assay
Method in brief: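 Suspension leukemia line in RPMI 1640 with 5% FBS and 2 mM L-glutamine, NCI-60 five-dose format ([…]), 48 h at 37 °C. Settled cells were fixed with 80% TCA (final 16%), stained with SRB and read at 515 nm. GI50 is where 100×(T−T0)/(C−T0)=50, with T0 measured at dosing.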

[6] = tested on: MDA-MB-231; assay: Growth inhibition of human MDA-MB-231 cells after 48 hrs by sulforhodamine B assay; conditions: MDA-MB-231, 48 h; method in brief: as §3
[7] = tested on: DU-145; assay: Growth inhibition of human DU145 cells assessed as cell growth at 10 uM after 48 hrs by sulforhodamine B assay; conditions: DU-145, 48 h, read-out: Activity; method in brief: as §2
[8] = tested on: SNB-19; assay: Growth inhibition of human SNB19 cells after 48 hrs by sulforhodamine B assay; conditions: SNB-19, 48 h
Method in brief: (§4)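 NCI-60 five-dose screen. Cells were grown in RPMI 1640 with 5% FBS and 2 mM L-glutamine, plated at 5000–40,000 cells/well and incubated 24 h before dosing, with T0 plates TCA-fixed. DMSO stocks were diluted to doses of […] and exposed 48 h at 37 °C, 5% CO2. Cells were fixed with cold TCA (final 10%, 60 min, 4 °C), stained with 0.4% SRB in 1% acetic acid for 10 min, solubilized in 10 mM trizma base and read at 515 nm. GI50 is where 100×(T−T0)/(C−T0)=50.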

[9] = tested on: CCRF-CEM; assay: Growth inhibition of human CCRF-CEM cells after 48 hrs by sulforhodamine B assay
Method in brief: (§5)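 NCI-60 screen: cells in RPMI 1640 with 5% FBS and 2 mM glutamine, 5000–40,000 cells/well, preincubated 24 h. Five concentrations (10-fold dilutions; 100 to 0.001 µM) applied for 48 h at 37 °C. TCA fixation, SRB stain, absorbance at 515 nm. Time-zero plates included; GI50 where 100×(T−T0)/(C−T0)=50.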

[10] = tested on: SN12C; assay: Growth inhibition of human SN12C cells assessed as cell growth at 10 uM after 48 hrs by sulforhodamine B assay; conditions: read-out: Activity
Method in brief: (§6)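 Single-dose NCI-60 test at 10 µM. Cells were grown in RPMI 1640 with 5% FBS and 2 mM L-glutamine, preincubated 24 h, with T0 plates TCA-fixed. Exposure was 48 h at 37 °C, 5% CO2. Cells were fixed with cold TCA (final 10%, 4 °C, 60 min), stained with SRB and read at 515 nm. Percent growth was taken relative to T0 and untreated control; negative values denote cell kill.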

[11] = tested on: IGROV-1; assay: Growth inhibition of human IGROV1 cells assessed as cell growth at 10 uM after 48 hrs by sulforhodamine B assay; conditions: IGROV-1, 48 h, read-out: Activity; method in brief: as §2
[12] = tested on: NCI-H23; assay: Growth inhibition of human NCI-H23 cells assessed as cell growth at 10 uM after 48 hrs by sulforhodamine B assay; conditions: NCI-H23, 48 h, read-out: Activity; method in brief: as §1
[13] = tested on: RPMI-8226; assay: Growth inhibition of human RPMI8226 cells after 48 hrs by sulforhodamine B assay; conditions: RPMI-8226, 48 h
Method in brief: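 NCI-60 suspension lines in RPMI 1640 with 5% FBS and 2 mM L-glutamine, preincubated 24 h. A five-concentration 10-fold series (0.001–100 µM) was given for 48 h at 37 °C. Settled cells were fixed with 80% TCA (16% final), stained with SRB, and read at 515 nm. GI50 was taken where 100×(T−T0)/(C−T0)=50, with T0 plates fixed at drug addition.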

[14] = tested on: SK-MEL-5; assay: Growth inhibition of human SK-MEL-5 cells assessed as cell growth at 10 uM after 48 hrs by sulforhodamine B assay; conditions: SK-MEL-5, 48 h, read-out: Activity; method in brief: as §1
[15] = tested on: KM12; assay: Growth inhibition of human KM12 cells after 48 hrs by sulforhodamine B assay; conditions: KM12, 48 h; method in brief: as §5
[16] = tested on: CCRF-CEM; assay: Growth inhibition of human CCRF-CEM cells assessed as cell growth at 10 uM after 48 hrs by sulforhodamine B assay; conditions: read-out: Activity; method in brief: as §2
[17] = tested on: CAKI-1; assay: Growth inhibition of human CAKI-1 cells after 48 hrs by sulforhodamine B assay; conditions: CAKI-1, 48 h; method in brief: as §5
[18] = tested on: UO-31; assay: Growth inhibition of human UO31 cells after 48 hrs by sulforhodamine B assay; conditions: UO-31, 48 h; method in brief: as §4
[19] = tested on: SK-MEL-28; assay: Growth inhibition of human SK-MEL-28 cells assessed as cell growth at 10 uM after 48 hrs by sulforhodamine B assay; conditions: SK-MEL-28, 48 h, read-out: Activity; method in brief: as §1
[20] = tested on: OVCAR-8; assay: Growth inhibition of human OVCAR8 cells assessed as cell growth at 10 uM after 48 hrs by sulforhodamine B assay; conditions: OVCAR-8, 48 h, read-out: Activity; method in brief: as §1
[21] = tested on: SK-MEL-2; assay: Growth inhibition of human SK-MEL-2 cells after 48 hrs by sulforhodamine B assay; conditions: SK-MEL-2, 48 h; method in brief: as §3
[22] = tested on: SNB-75; assay: Growth inhibition of human SNB75 cells assessed as cell growth at 10 uM after 48 hrs by sulforhodamine B assay; conditions: SNB-75, 48 h, read-out: Activity; method in brief: as §6

Structure (SMILES) | growth at 10 µM [1] [%] | growth at 10 µM [2] [%] | growth at 10 µM [3] [%] | GI50 [4] [µM] | GI50 [5] [nM] | GI50 [6] [nM] | growth at 10 µM [7] [%] | GI50 [8] [nM] | GI50 [9] [µM] | growth at 10 µM [10] [%] | growth at 10 µM [11] [%] | growth at 10 µM [12] [%] | GI50 [13] [µM] | growth at 10 µM [14] [%] | GI50 [15] [nM] | growth at 10 µM [16] [%] | GI50 [17] [µM] | GI50 [18] [nM] | growth at 10 µM [19] [%] | growth at 10 µM [20] [%] | further results
CC(C)=CCC/C(C)=C/CC/C(C)=C/CC[C@]1(C)CCc2c3c(cc(C)c2O1)OCN(C1CCN(Cc2ccccc2)CC1)C3 | 18.2 | -47.4 | 12.9 | 1.81 | 217 | 1630 | 65.3 | 1610 | 0.308 | 1.77 | -48.5 | 38.7 | 0.324 | 110 | 699 | 2.34 | 1.6 | 1510 | 60 | -85.8 | GI50 [21]: 2.3 µM; growth at 10 µM [22]: 62.5%
CC(C)=CCC/C(C)=C/CC/C(C)=C/CC[C@]1(C)CCc2c3c(cc(C)c2O1)OCN(CCCCCCO)C3 | -28.4 | -90.8 | -80.2 | 4.37 | 670 | 782 | 10.7 | 632 | 0.866 | 40.3 | -73.7 | -22.3 | 1.11 | 20.9 | 609 | -20.6 | 3.79 | 1520 | -49.6 | -62.8 | GI50 [21]: 5.66 µM; growth at 10 µM [22]: -1.37%
CC(C)=CCC/C(C)=C/CC/C(C)=C/CC[C@]1(C)CCc2c3c(c(C)c(C)c2O1)OCN(CCCCCCO)C3 | 9.83 | -88.4 | 26 | 3.45 | 2700 | 2750 | 77 | 2480 | 2.73 | 66.5 | -23.6 | 47 | 3.36 | 95.2 | 2840 | 5.83 | 2.82 | 2270 | 63.1 | 49.9 | GI50 [21]: 3.27 µM; growth at 10 µM [22]: 62.8%
CC(C)=CCC/C(C)=C/CC/C(C)=C/CC[C@]1(C)CCc2c3c(cc(C)c2O1)OCN(CCCCCO)C3 | 46.1 | -0.88 | 48.5 | 7.08 | 4000 | 5870 | 37.2 | 5990 | 7.83 | 67.4 | 53.1 | 92.9 | 9.91 | 83.9 | 7410 | 38.4 | 5.33 | 4640 | 34.7 | -18.9 | GI50 [21]: 7.47 µM; growth at 10 µM [22]: 74.8%
CC(C)=CCC/C(C)=C/CC/C(C)=C/CC[C@]1(C)CCc2c3c(cc(C)c2O1)OCN(CCc1ccc(O)cc1)C3 | 46.9 | -93 | 18.2 | 5.32 | 1370 | 4650 | 42.1 | 5890 | 1.75 | 65.6 | 0.45 | 27.2 | 4.03 | 73.8 | 1600 | 2.75 | 5.31 | 4420 | -83.8 | -74.3 | GI50 [21]: 7.02 µM; growth at 10 µM [22]: 44.4%
CC(C)=CCC/C(C)=C/CC/C(C)=C/CC[C@]1(C)CCc2c3c(cc(C)c2O1)OCN(CCCCO)C3 | -48.2 | 100 | -70.5 | 21.9 | 7260 | 17900 | 2.95 | 16000 | 14.5 | 19.3 | -15.1 | 54.8 | 20.4 | 37.1 | 11900 | -0.6 | 15.2 | 12200 | 0.63 | -13.3 | GI50 [21]: 18.9 µM; growth at 10 µM [22]: 41.5%
CC(C)=CCC/C(C)=C/CC/C(C)=C/CC[C@]1(C)CCc2c3c(c(C)c(C)c2O1)OCN(CCCCCCCCO)C3 | 40.7 | -80.1 | 54.9 | 2.91 | 2650 | 2890 | 73.1 | 2470 | 3.34 | 65.8 | -53.1 | 56.1 | 3.13 | 83.7 | 2930 | 10.4 | 4.38 | 2370 | 82.9 | 72.1 | GI50 [21]: 3.01 µM; growth at 10 µM [22]: 74.3%
COc1ccc(CCN2COc3cc(C)c4c(c3C2)CC[C@@](C)(CC/C=C(\C)CC/C=C(\C)CCC=C(C)C)O4)cc1OC | 13.2 | -77.7 | -75.2 | 2.08 | 2300 | 1940 | -4.93 | 1660 | 3.32 | 37 | 31.8 | 50.7 | 3.07 | 90 | 2070 | 0.64 | 3.95 | 1630 | -55.6 | -70.7 | GI50 [21]: 2.63 µM; growth at 10 µM [22]: 45.2%
